This note sets out measurements from ChEMBL document CHEMBL5257039, “Modulation of AMPA Receptor Gating by the Anticonvulsant Drug, Perampanel” (ACS Med Chem Lett, 2019).

Active and inactive are the calls of the source. No cut-off for these calls is given here.

Holding throughout (type): cell-based
For test [1], the target named is T1, Glutamate receptor 3 (Homo sapiens, UniProt P42263). The test can be described thus: Blockade of whole cell current in GluA3i-G (unknown origin) transfected in HEK293 cells assessed as opening of conductance level O1 measured at -60 mV in presence of glutamate at 1 uM by whole cell patch clamp assay. As to conditions: filed as negative allosteric modulator. Put shortly:
(§1)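 Single homomeric GluA3i-G channels (flip, G at R/G editing site) were recorded cell-attached for 10–45 min in 5 mM L-glutamate plus 150–200 μM cyclothiazide to block desensitization. Inhibitor at 1 or 2 μM was coapplied with glutamate, and analysis used the steady-state segment. Amplitudes were fitted to closed and O1–O4 conductance levels. Fractional occupancy per level is reported as mean ± SD over 2–3 patches.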
(In general: The patch-clamp technique gives a direct electrical read-out from membranes.)

Test [2] deals with T1, Glutamate receptor 3. The test can be described thus: Blockade of whole cell current in GluA3i-G (unknown origin) transfected in HEK293 cells measured at -60 mV in presence of glutamate by whole cell patch clamp assay. Put shortly: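 Whole-cell GluA3 currents were recorded at Vh −60 mV. Glutamate was applied first, then coapplied with inhibitor. Steady-state responses were normalized to currents in 5 mM glutamate in each of 19 cells, with 3–10 cells per concentration. The concentration–effect curve was fitted assuming simple inhibition.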

Test [3] concerns the target T1, Glutamate receptor 3. The experiment in a line: Blockade of whole cell current in GluA3i-G (unknown origin) transfected in HEK293 cells assessed as fractional occupancy at level O3 by measuring ratio at -60 mV in presence of glutamate at 2 uM by whole cell patch clamp assay (RVB = 0.44 +/- 0.14). As to conditions: filed as negative allosteric modulator. The essentials: as §1

Test [4] has as its target T1, Glutamate receptor 3. The experiment in a line: Blockade of whole cell current in GluA3i-G (unknown origin) transfected in HEK293 cells assessed as fractional occupancy at level O2 by measuring ratio at -60 mV in presence of glutamate at 2 uM by whole cell patch clamp assay (RVB = 0.23 +/- 0.051). The settings on record: filed as negative allosteric modulator. The essentials:
as §1

For test [5], the target named is T1, Glutamate receptor 3. The test can be described thus: Blockade of whole cell current in GluA3i-G (unknown origin) transfected in HEK293 cells assessed as fractional occupancy at level O1 by measuring ratio at -60 mV in presence of glutamate at 2 uM by whole cell patch clamp assay (RVB = 0.16 +/- 0.059). As to conditions: filed as negative allosteric modulator. Put shortly:
as §1

Test [6] concerns the target T1, Glutamate receptor 3. The experiment in a line: Blockade of whole cell current in GluA3i-G (unknown origin) transfected in HEK293 cells assessed as fractional occupancy at level C by measuring ratio at -60 mV in presence of glutamate at 2 uM by whole cell patch clamp assay (RVB = 0.037 +/- 0.010). The settings on record: filed as negative allosteric modulator. Put shortly: as §1

Test [7] concerns the target T1, Glutamate receptor 3. The experiment in a line: Blockade of whole cell current in GluA3i-G (unknown origin) transfected in HEK293 cells assessed as fractional occupancy at level O4 by measuring ratio at -60 mV in presence of glutamate at 1 uM by whole cell patch clamp assay (RVB = 0.14 +/- 0.050). The settings on record: filed as negative allosteric modulator. Put shortly: as §1

The target in test [8] is T1, Glutamate receptor 3. The test can be described thus: Blockade of whole cell current in GluA3i-G (unknown origin) transfected in HEK293 cells assessed as fractional occupancy at level O3 by measuring ratio at -60 mV in presence of glutamate at 1 uM by whole cell patch clamp assay (RVB = 0.44 +/- 0.14). The settings on record: filed as negative allosteric modulator. Put shortly: as §1

Test [9] concerns the target T1, Glutamate receptor 3. The experiment in a line: Blockade of whole cell current in GluA3i-G (unknown origin) transfected in HEK293 cells assessed as fractional occupancy at level O2 by measuring ratio at -60 mV in presence of glutamate at 1 uM by whole cell patch clamp assay (RVB = 0.23 +/- 0.051). As to conditions: filed as negative allosteric modulator. Put shortly: as §1

Test [10] deals with T1, Glutamate receptor 3. The experiment in a line: Blockade of whole cell current in GluA3i-G (unknown origin) transfected in HEK293 cells assessed as fractional occupancy at level O1 by measuring ratio at -60 mV in presence of glutamate at 1 uM by whole cell patch clamp assay (RVB = 0.16 +/- 0.059). As to conditions: filed as negative allosteric modulator. The essentials:
as §1

Test [11] has as its target T1, Glutamate receptor 3. The test can be described thus: Blockade of whole cell current in GluA3i-G (unknown origin) transfected in HEK293 cells assessed as fractional occupancy at level C by measuring ratio at -60 mV in presence of glutamate at 1 uM by whole cell patch clamp assay (RVB = 0.037 +/- 0.010). The settings on record: filed as negative allosteric modulator. The essentials: as §1

Test [12] addresses T1, Glutamate receptor 3. The experiment in a line: Blockade of whole cell current in GluA3i-G (unknown origin) transfected in HEK293 cells assessed as opening of conductance level O4 measured at -60 mV in presence of glutamate at 2 uM by whole cell patch clamp assay. Put shortly:
as §1

In test [13] the target is T1, Glutamate receptor 3. The experiment in a line: Blockade of whole cell current in GluA3i-G (unknown origin) transfected in HEK293 cells assessed as opening of conductance level O3 measured at -60 mV in presence of glutamate at 2 uM by whole cell patch clamp assay. Put shortly: as §1
In test [14] the target is T1, Glutamate receptor 3. The experiment in a line: Blockade of whole cell current in GluA3i-G (unknown origin) transfected in HEK293 cells assessed as opening of conductance level O2 measured at -60 mV in presence of glutamate at 2 uM by whole cell patch clamp assay. As to conditions: filed as negative allosteric modulator. The essentials: as §1
In test [15] the target is T1, Glutamate receptor 3. The test can be described thus: Blockade of whole cell current in GluA3i-G (unknown origin) transfected in HEK293 cells assessed as opening of conductance level O1 measured at -60 mV in presence of glutamate at 2 uM by whole cell patch clamp assay. The settings on record: filed as negative allosteric modulator. The essentials: as §1
The target of test [16] is T1, Glutamate receptor 3. The test can be described thus: Blockade of whole cell current in GluA3i-G (unknown origin) transfected in HEK293 cells assessed as opening of conductance level O4 measured at -60 mV in presence of glutamate at 1 uM by whole cell patch clamp assay. The essentials:
as §1

The target of test [17] is T1, Glutamate receptor 3. The test can be described thus: Blockade of whole cell current in GluA3i-G (unknown origin) transfected in HEK293 cells assessed as opening of conductance level O3 measured at -60 mV in presence of glutamate at 1 uM by whole cell patch clamp assay. Put shortly: as §1
The target in test [18] is T1, Glutamate receptor 3. The test can be described thus: Blockade of whole cell current in GluA3i-G (unknown origin) transfected in HEK293 cells assessed as opening of conductance level O2 measured at -60 mV in presence of glutamate at 1 uM by whole cell patch clamp assay. As to conditions: filed as negative allosteric modulator. Put shortly: as §1

T1 sequence (P42263 whole entry): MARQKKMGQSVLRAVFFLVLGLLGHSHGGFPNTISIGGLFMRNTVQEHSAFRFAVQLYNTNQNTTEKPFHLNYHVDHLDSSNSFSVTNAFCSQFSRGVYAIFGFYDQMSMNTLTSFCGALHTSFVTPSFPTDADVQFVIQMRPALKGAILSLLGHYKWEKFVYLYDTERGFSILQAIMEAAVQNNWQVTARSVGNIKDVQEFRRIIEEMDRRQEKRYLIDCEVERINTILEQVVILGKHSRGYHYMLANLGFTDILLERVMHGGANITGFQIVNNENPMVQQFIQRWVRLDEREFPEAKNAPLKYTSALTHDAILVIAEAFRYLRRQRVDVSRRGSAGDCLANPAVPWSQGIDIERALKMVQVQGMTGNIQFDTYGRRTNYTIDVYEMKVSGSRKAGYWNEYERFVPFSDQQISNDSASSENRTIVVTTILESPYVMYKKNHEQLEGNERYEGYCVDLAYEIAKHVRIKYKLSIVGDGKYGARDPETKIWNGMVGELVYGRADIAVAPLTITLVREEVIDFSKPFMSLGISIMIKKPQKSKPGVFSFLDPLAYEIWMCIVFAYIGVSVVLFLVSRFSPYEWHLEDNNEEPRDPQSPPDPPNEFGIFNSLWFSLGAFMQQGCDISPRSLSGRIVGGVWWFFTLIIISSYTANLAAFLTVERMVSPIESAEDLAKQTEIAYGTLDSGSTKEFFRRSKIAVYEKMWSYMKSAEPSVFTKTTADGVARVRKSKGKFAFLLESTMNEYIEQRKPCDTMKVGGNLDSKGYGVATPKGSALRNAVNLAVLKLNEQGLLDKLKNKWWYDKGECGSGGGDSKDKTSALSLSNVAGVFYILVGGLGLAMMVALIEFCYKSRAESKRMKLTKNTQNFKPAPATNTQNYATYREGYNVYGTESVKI

For the molecule `N#Cc1ccccc1-c1cc(-c2ccccn2)cn(-c2ccccc2)c1=O` [PERAMPANEL], the result on Glutamate receptor 3 [1], on Glutamate receptor 3 [14], on Glutamate receptor 3 [15] and at Glutamate receptor 3 [18] was Active. In addition, the IC50 at Glutamate receptor 3 [2] was determined as 2100 nM. The Ratio on Glutamate receptor 3 [3] turned out to be 0.015; on Glutamate receptor 3 [4] it was 0.25; on Glutamate receptor 3 [5], 0.49; at Glutamate receptor 3 [6] it was 0.23; on Glutamate receptor 3 [7], 0.001; at Glutamate receptor 3 [8] it was 0.13. The Ratio at Glutamate receptor 3 [9] is 0.53; on Glutamate receptor 3 [10], 0.3; at Glutamate receptor 3 [11], 0.078. Moreover, the result on Glutamate receptor 3 [12], on Glutamate receptor 3 [13], at Glutamate receptor 3 [16] and at Glutamate receptor 3 [17] was inactive.

By IC50 is commonly meant the concentration that inhibits the measured activity by half.
